Screens from PubChem.
Insulin prom inh: inhibitors of insulin promoter-driven GFP, primary screen, imaging, TRM-6 cells (human fetal islet line), eGFP reporter, cell count; reporter expression induced with tamoxifen; inhibition, % at 2 µM; 130,000 compounds, 0.9% hits;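 active = inhibition above the mean plus 3 SD, with well images judged a real hit on visual review, cut at about 60% in these data, passing the limit was not always enough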
NPY-Y1 PAM-ag: NPY-Y1 receptor potentiators or agonists, primary screen, cell-based. AID 1304, 2008. activation, % at 3.6 µM. 220,000 compounds, 0.37% hits. Neuropeptide Y receptor type 1 (Homo sapiens), P25929. NPY-Y1 expressing cells, potentiator/agonist activation; in the data active = activation above about 33%, passing the limit was not always enough;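 note: cells stimulated with NPY at EC10 then isoproterenol at EC100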
Target sequence (P25929 whole entry, looked up): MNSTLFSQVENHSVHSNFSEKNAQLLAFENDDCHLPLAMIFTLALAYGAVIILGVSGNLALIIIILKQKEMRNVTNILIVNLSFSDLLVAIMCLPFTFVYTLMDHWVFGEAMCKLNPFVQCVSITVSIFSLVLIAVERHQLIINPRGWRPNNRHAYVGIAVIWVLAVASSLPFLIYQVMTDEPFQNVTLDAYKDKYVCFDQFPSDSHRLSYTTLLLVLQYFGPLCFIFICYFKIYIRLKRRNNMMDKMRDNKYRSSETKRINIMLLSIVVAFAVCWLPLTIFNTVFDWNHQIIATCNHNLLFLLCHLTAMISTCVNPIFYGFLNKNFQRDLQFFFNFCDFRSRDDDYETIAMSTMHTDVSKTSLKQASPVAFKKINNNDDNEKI
NPY Y2 blocker: NPY-Y2 receptor antagonists, primary screen, cell-based. 140,000 compounds, 0.99% hits. inhibition, % at 2.7 µM. NPY-Y2 expressing cells, antagonist mode; in the data active = inhibition above about 17%
RAM network inh: inhibitors of the yeast RAM network, primary screen, dse1pr::URA3 reporter, 5-FOA selection; inhibition, % at 50 µM; AID 868, 2007; S. cerevisiae dse1pr::URA3 reporter, 5-FOA growth OD615, 2 d; analog-sensitive cbk1-as2 kinase mutant strain; 190,000 compounds, 1.8% hits;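 active = inhibition above a set limit, 3 SD over mean compound inhibition, cut at about 8.4% in these data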;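 note: inhibition rescues growth on 5-FOA so higher OD means more RAM inhibition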
NPY-Y2 PAM-ag: NPY-Y2 potentiators or agonists, primary screen, cell-based; Neuropeptide Y receptor type 2 (Homo sapiens), P49146; cells expressing NPY-Y2, potentiator/agonist read-out; activation, % at 3.6 µM; 220,000 compounds, 0.45% hits; in the data active = activation above about 27%;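 note: cells stimulated with NPY near EC25 plus isoproterenol at EC100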
NPY Y1 blocker: NPY-Y1 receptor antagonists, primary screen, cell-based. HEK293-CNG Y1 cells, membrane potential fluorescence; NPY at EC95, then isoproterenol. inhibition, % at 3.6 µM. 200,000 compounds, 1% hits. AID 1040, 2008;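 active = inhibition above the campaign mean inhibition of all tested compounds plus 3 SD, cut at about 20% in these data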
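Material: Y1- and CNG-channel-expressing HEK293 cells / Probe or stimulus: NPY 25 nM then isoproterenol 1 µM plus Ro 20-1724 25 µM / Doses: 3.6 µM single dose, DMSO 0.4% / Schedule: compound incubation 1 h at room temperature, readout 45 min post-stimulation / Signal: membrane potential fluorescence / Benchmarks: isoproterenol-only wells as full block versus NPY-plus-isoproterenol wells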
A number is an active result; - = inactive; . = not tested or not shown. Sampled rows, rich in hits. Any-hit rate of the full collection: about 3.8%.

SMILES	Insulin prom inh	NPY-Y1 PAM-ag	NPY Y2 blocker	RAM network inh	NPY-Y2 PAM-ag	NPY Y1 blocker
COc1ccc(Cl)cc1NC(=S)NCCSc1ccc(C)cc1	.	-	-	9.4	-	-
COc1cccc(NC(=O)CSCC(=O)Nc2ccccc2)c1	-	-	-	-	-	-
CC(C)OP(=O)(OC(C)C)C(C)NC(=O)Cc1ccccc1 (centres undefined)	81.8	-	.	-	-	-
O=C(Oc1ccc2c(-c3ccccc3)cc(=O)oc2c1)C1CCCCC1	.	-	-	9.3	-	-
COc1ccccc1NC(=O)C(=O)NCc1ccccc1Cl	-	-	-	8.7	-	-
Cc1cc(C)c(OCC(=O)N(Cc2ccc(N(C)C)cc2)C2CCS(=O)(=O)C2)c(C)c1 (centres undefined)	.	-	.	.	-	.
COc1ccc(-c2nc3n(c(=O)c2C#N)CCS3)cc1	-	-	.	-	-	-
COCCCNC(=S)NCCCNc1nc2cc(C)cc(C)c2cc1C#N	-	-	.	-	-	-
COc1ccc(NC(=S)NC(NC(=O)c2cccc(C)c2)C(Cl)(Cl)Cl)c([N+](=O)[O-])c1 (centres undefined)	-	-	-	-	-	-
COc1ccc([N+](=O)[O-])cc1NC(=O)CSCc1ccc(Br)cc1	-	-	-	11	-	-
COCCn1c(N)c(N(Cc2ccccc2)C(=O)c2cc3ccccc3o2)c(=O)[nH]c1=O	.	-	.	-	-	-
COc1ccc(C)cc1NCC(=O)Nc1ccc(C(C)(C)C)cc1	.	-	-	-	-	-
CC(=O)Nc1ccc(NC(=O)C(C)OC(=O)CCC(=O)c2ccc(F)cc2)cc1 (centres undefined)	-	-	-	-	-	-
Cc1onc(-c2ccccc2)c1CNC(=O)C1COc2ccccc2O1 (centres undefined)	.	-	.	.	-	.
CCOC(=O)Cc1c(Sc2ccccc2)c2ccccc2n1C	.	-	-	-	-	-
CCOC(=O)C1CCCN(C2CC(=O)N(c3ccc(NC(C)=O)cc3)C2=O)C1 (centres undefined)	-	-	.	-	-	-
C=CCn1c(C)cc(C(=O)CSc2nnc(-c3cccc(S(=O)(=O)N(CC)CC)c3)o2)c1C	-	-	-	11	-	-
Cc1ccc(C(=O)CSc2nnnn2Cc2ccccc2)cc1C	.	-	.	.	-	.
CC(=O)c1ccc(-n2c(CCC(=O)O)ccc2-c2cccs2)cc1	-	-	-	9.7	-	-
CCC(COC(=O)Nc1cccc(C)c1C)NC(=O)OCC(C)C (centres undefined)	-	-	-	-	-	-
COC(=O)COc1ccc2c(-c3ccc(OC)cc3)cc(=O)oc2c1	-	98	-	-	98	-
CCC(C)c1ccccc1NC(=O)Cc1coc2cc3c(cc12)CCC3 (centres undefined)	.	-	-	9.5	-	-
Cc1ccc(-n2nc(C)cc2N)c(C)c1	.	-	.	-	-	-
O=C(NCc1cccnc1)C(=O)Nc1ccc2c(c1)OCO2	.	-	.	-	-	-
O=C(CCSCc1ccccc1Cl)N1CCN(c2cccc(Cl)c2)CC1	-	-	-	-	-	-
SMILES	Insulin prom inh	NPY-Y1 PAM-ag	NPY Y2 blocker	RAM network inh	NPY-Y2 PAM-ag	NPY Y1 blocker
O=C1CSC(c2cccnc2)N1CCc1ccccn1 (centres undefined)	.	-	.	.	-	.
Cc1nc2cc3nc(C(F)(F)F)[nH]c3cc2[nH]1	-	-	-	-	-	-
CNC(=S)n1cnc(N)n1	.	-	.	.	-	.
CN(C(=S)NCCN1CCOCC1)C(c1ccccc1)c1ccccc1	.	-	.	-	-	-
O=Cc1cc2ccccc2nc1SCc1ccc(Cl)c(Cl)c1	-	-	-	8.6	-	-
C=CCNC(=O)C(C#N)c1nc2ccccc2nc1N1CCCCCC1 (centres undefined)	-	-	-	9.0	-	-
CC(=O)N1CCCC1(C(=O)O)c1ccccc1 (centres undefined)	.	-	.	.	-	.
CCOC(=O)c1c(NC(=O)CN2C(=O)NC3(CCCCC3)C2=O)sc(C)c1-c1ccc(C)cc1	.	-	-	-	-	-
CCOc1ccc(NC(=S)N2CCC(c3nc4ccccc4[nH]3)CC2)cc1	.	-	.	-	-	-
c1ccc(C2=Nn3c(nnc3-c3ccco3)SC2)cc1	-	-	.	9.3	-	-
O=c1[nH]c2cc(Cl)c([N+](=O)[O-])nc2[nH]1	.	-	18	-	-	22
N=c1n(CCN2CCOCC2)c2ccccc2n1CC(O)COc1ccccc1 (centres undefined)	.	-	-	-	-	-
O=C(c1cc2c(s1)-c1ccccc1OC2)N1CCCC1	.	42.4	-	-	31.3	-
O=C1COc2ccc(C(=O)CSc3nnc(Cc4cccs4)n3-c3ccccc3)cc2N1	71	-	-	-	-	-
CCOC(=O)c1oc2c(c1C)/C(=N/O)CCC2	88	-	-	-	-	-
COc1ccc(Cn2cc(C(=O)c3ccccc3)c(=O)c3cc(OC)ccc32)cc1	-	-	-	-	-	-
CCOc1ccc(C(=O)Nc2cccc([N+](=O)[O-])c2)cc1Br	-	-	-	-	-	-
COn1c(SCc2ccc(C)cc2C)nc2ccccc2c1=O	-	-	-	9.2	-	-
CCn1c(=O)c(C(=O)NCc2ccc(OC)c(OC)c2)c(O)c2ccccc21	-	-	-	-	-	-
CC1=CC(=O)C=C(C)C1=NOc1ccc([N+](=O)[O-])cc1	100	-	.	-	-	-
CN(C)CCCNC1=CC(=O)CC(c2ccccc2)C1 (centres undefined)	83	-	.	-	-	-
COc1ccc(-c2cc(N3C(=O)Nc4ccccc4N3O)n[nH]2)c(OC)c1	.	-	.	-	-	-
COc1ccc(C(=O)N(Cc2ccco2)Cc2cccs2)c(O)c1	-	-	-	-	-	-
CC(=O)Nc1ccc(NS(=O)(=O)c2ccc(Cl)c(C(=O)O)c2)cc1	79	-	-	-	-	-
CC(C)c1onc(C(=O)NC(C)c2ccccc2)c1[N+](=O)[O-] (centres undefined)	.	-	.	-	-	-
SMILES	Insulin prom inh	NPY-Y1 PAM-ag	NPY Y2 blocker	RAM network inh	NPY-Y2 PAM-ag	NPY Y1 blocker
O=C(COC(=O)c1cnccn1)NCc1ccc(Cl)cc1	-	-	.	-	-	-
O=C(Nc1c2c(nc3ccccc13)CCCC2)c1ccccc1F	64	-	-	-	-	-
Cc1onc(-c2c(F)cccc2Cl)c1C(=O)OCC(=O)NC(c1ccccc1)c1ccccc1	-	-	-	-	-	-
Cc1ccc(C(=O)CC(=O)c2cc(Cl)ccc2O)cc1	-	-	-	10	-	-
O=C(CCS(=O)(=O)c1ccccc1)Nc1ccccc1-c1nc2ccccc2s1	.	-	-	-	-	-
Cc1cc(C(F)F)n2nc(C(=O)Nc3ccc(S(=O)(=O)N4CCCCCC4)cc3)nc2n1	100	-	-	-	-	-
